# Test results published in ChEMBL document CHEMBL1221211, “Synthesis enables identification of the cellular target of leucascandrolide A and neopeltolide” (Nat Chem Biol, 2008).
# The source made the active and inactive calls. No cut-off for these calls is given here.
# Columns and labels:
# Saccharomyces cerevisiae [1] = experiment: Antifungal activity against Saccharomyces cerevisiae W303-1A in glucose agar media at 0.5 ug after 2 to 3 days by disk diffusion method; details: read-out: DIZ
# A549 [2] = experiment: (§1) Inhibition of bc1 complex in human A549 cells assessed as reduction in ATP production in presence of 10 mM of 2-DG; format: cell-based
# How it was run: (§2)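 A549 cells seeded at 2500 cells/well, left 4 h, then given graded compound with or without 10 mM 2-deoxyglucose for 30 min; duplicate wells; ATP by luciferase luminescence, converted to nmol/cell via ATP standard curve; expressed as % of vehicle; IC50 from ATP decrease.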
# MCF7 = experiment: Cytotoxicity against human MCF7 cells; format: functional
# PC-3 [3] = experiment: Cytotoxicity against human PC3 cells; format: functional
# K562 = experiment: Cytotoxicity against human K562 cells; format: functional
# A549 [4] = experiment: Cytotoxicity against human A549 cells; format: functional
# NCI-H226 = experiment: Cytotoxicity against human NCI-H226 cells; format: functional
# Malme-3M = experiment: Cytotoxicity against human MALME-3M cells; format: functional
# HCT-116 [5] = experiment: Induction of cell cycle arrest in human HCT116 assessed as accumulation at G1-phase at 10 uM after 24 hrs by FACS analysis; format: functional
# M14 = experiment: Cytotoxicity against human M14 cells; format: functional
# HCT-116 [6] = experiment: Cytotoxicity against human HCT116 cells; format: functional
# 786-0 = experiment: Cytotoxicity against human 786-0 cells; format: functional
# HCT-116 [7] = experiment: Induction of cell cycle arrest in human HCT116 assessed as accumulation at G2/M-phase at 10 uM after 24 hrs by FACS analysis; format: functional
# NCI/ADR-RES = experiment: Cytotoxicity against human NCI/ADR-RES cells; format: functional
# SK-OV-3 = experiment: Cytotoxicity against human SKOV3 cells; format: functional
# SK-MEL-5 = experiment: Cytotoxicity against human SK-MEL-5 […]; format: functional
# OVCAR-8 = experiment: Cytotoxicity against human OVCAR8 cells; format: functional
# DU-145 = experiment: Cytotoxicity against human DU145 cells; format: functional
# HCT-116 [8] = experiment: Induction of cell cycle arrest in human HCT116 assessed as accumulation at S-phase at 10 uM after 24 hrs by FACS analysis; format: functional
# SF-268 = experiment: Cytotoxicity against human SF268 cells; format: functional
# CAKI-1 = experiment: Cytotoxicity against human Caki1 cells; format: functional
# Saccharomyces cerevisiae [9] = experiment: Antifungal activity against Saccharomyces cerevisiae W303-1A harboring kcs1 deficient mutant gene in galactose agar media at 50 uM after 24 hrs by spectrophotometry; format: functional, organism-based
# Saccharomyces cerevisiae [10] = experiment: Inhibition of Saccharomyces cerevisiae NADH oxidase at 10 nM
# Saccharomyces cerevisiae [11] = experiment: Antifungal activity against Saccharomyces cerevisiae W303-1A in glucose agar media at 1 ug […] by disk diffusion method; format: functional; details: read-out: DIZ
# How it was run: (§3)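 W303-1A grown to saturation in YPD at RT, diluted 10-fold, spread onto YPD (2% glucose) or YPGly (3% v/v glycerol) agar; compound in 20 μl water applied to paper discs placed on agar; plates incubated 2–3 days at 30°C; growth-inhibition zone diameter read.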
# Saccharomyces cerevisiae [12] = experiment: Antifungal activity against Saccharomyces cerevisiae W303-1A harboring snf6 deficient mutant gene in galactose agar media at 50 uM after 24 hrs by spectrophotometry; format: functional, organism-based
# [13] = Inhibition of Saccharomyces cerevisiae Cytochrome b-c1 complex
# Saccharomyces cerevisiae [14] = experiment: Antifungal activity against Saccharomyces cerevisiae W303-1A harboring atg11 deficient mutant gene in galactose agar media at 50 uM after 24 hrs by spectrophotometry; format: functional, organism-based
# Saccharomyces cerevisiae [15] = experiment: Antifungal activity against Saccharomyces cerevisiae W303-1A harboring rvs161 deficient mutant gene supersensitive strain in galactose agar media at 50 uM after 24 hrs by spectrophotometry; format: functional, organism-based
# [16] = Inhibition of bovine Cytochrome b-c1 complex; design: species or system Bos taurus
# How it was run: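 Bovine heart mitochondrial bc1 complex purified (DEAE wash 150 mM NaCl, 150–400 mM NaCl gradient), diluted to 0.686 mg/ml in 50 mM phosphate pH 7.5, 300 mM NaCl, 0.1 g/l dodecyl maltoside; activity assayed in 40 mM potassium phosphate pH 7.4, 0.5 mM EDTA by monitoring reduction of equine cytochrome c; dose-response.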
# Saccharomyces cerevisiae [17] = experiment: Effect on NADH dehydrogenase in respiratory chain of Saccharomyces cerevisiae W303-1A mitochondria at […]
# HCT-116 [18] = experiment: Induction of cell cycle arrest in human HCT116 assessed as accumulation at S-phase at 100 uM after 24 hrs by FACS analysis; format: functional; details: HCT-116, 24 h
# HCT-116 [19] = experiment: Induction of cell cycle arrest in human HCT116 assessed as accumulation at G1-phase at 100 uM after 24 hrs by FACS analysis; format: functional
# Saccharomyces cerevisiae [20] = experiment: Antifungal activity against Saccharomyces cerevisiae W303-1A in glycerol agar media at 1 ug […] by disk diffusion method; format: functional; details: read-out: DIZ
# How it was run: as §3
# Saccharomyces cerevisiae [21] = experiment: Antifungal activity against Saccharomyces cerevisiae W303-1A in galactose agar media at 50 uM after 24 hrs by spectrophotometry; format: functional, organism-based
# [22] = as §1; format: cell-based
# How it was run: as §2
# A549 [23] = experiment: Inhibition of bc1 complex in human A549 cells assessed as reduction in ATP production; format: cell-based
# How it was run: as §2
# Saccharomyces cerevisiae [24] = experiment: Effect on cytochrome c oxidase activity of respiratory chain in Saccharomyces cerevisiae W303-1A mitochondria at […]
# [25] = biological target: T1, Succinate dehydrogenase [ubiquinone] cytochrome b small subunit, mitochondrial (Saccharomyces cerevisiae) (UniProt P37298); experiment: Effect on succinate:ubiquinone oxidoreductase activity of respiratory chain in Saccharomyces cerevisiae W303-1A mitochondria at […]
# T1 sequence (whole entry): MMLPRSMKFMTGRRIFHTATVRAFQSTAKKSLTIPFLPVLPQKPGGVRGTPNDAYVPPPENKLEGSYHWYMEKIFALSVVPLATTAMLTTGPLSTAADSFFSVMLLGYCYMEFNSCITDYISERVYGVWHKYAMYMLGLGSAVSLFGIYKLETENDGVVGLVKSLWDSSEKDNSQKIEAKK
# HCT-116 [26] = experiment: Induction of cell cycle arrest in human HCT116 assessed as accumulation at G2/M-phase at 100 uM after 24 hrs by FACS analysis; format: functional
# HCT-116 [27] = experiment: Effect on cellular respiration in human HCT116 cells assessed as increase in NADH level at 2.5 uM by fluorescence assay; format: functional
# How it was run: (§4)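 HCT116 cells seeded at 200 000 per collagen-coated dish, grown 41 h at 37°C, fresh medium 30–60 min; NADH autofluorescence by spinning-disk confocal microscopy (ex 350 ± 25, em 457 ± 25 nm) every 30 s at 37°C, baseline then 4 min after compound; % change from average initial vs post-addition fluorescence.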
# HCT-116 [28] = experiment: Inhibition of cell proliferation in human HCT116 cells in after 48 hrs; format: functional; details: HCT-116, 48 h
# PC-3 [29] = experiment: Inhibition of cell proliferation in human PC3 cells in after 48 hrs; format: functional; details: PC-3, 48 h
# HCT-116 [30] = experiment: Effect on cellular respiration in human HCT116 cells assessed as increase in NADH level at 0.5 uM by fluorescence assay; format: functional, cell-based
# How it was run: as §4
# Saccharomyces cerevisiae [31] = experiment: Antifungal activity against Saccharomyces cerevisiae W303-1A harboring snf4 deficient mutant gene in galactose agar media at 50 uM after 24 hrs by spectrophotometry; format: functional, organism-based
# A549 [32] = experiment: Inhibition of cell proliferation in human A549 cells in after 48 hrs; format: functional; details: A549, 48 h
# Saccharomyces cerevisiae [33] = experiment: Inhibition of cellular respiration in Saccharomyces cerevisiae W303-1A assessed as level of cytochrome b at 10 uM in presence of inhibitor; format: functional, organism-based
# Saccharomyces cerevisiae [34] = experiment: Antifungal activity against Saccharomyces cerevisiae petite strain in glucose agar media at 0.5 ug […] by disk diffusion method; format: functional; details: read-out: DIZ
# How it was run: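 Petite (ρ0) W303-1A made by ethidium bromide (25 μg/ml) treatment in minimal glucose medium, regrown drug-free, identified as white colonies failing to grow on YPGly. Saturated YPD culture diluted 10-fold, spread on glucose agar; compound in 20 μl water on paper discs; 2–3 days at 30°C; zone of inhibition read.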
# 143B [35] = experiment: Inhibition of bc1 complex in human 143B cells assessed as reduction in ATP production in presence of […] of CCCP; format: cell-based
# 143B [36] = experiment: Inhibition of bc1 complex in human 143B cells assessed as reduction in oxygen uptake at 25 nM in presence of […] of CCCP; format: cell-based
# How it was run: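 143B cells (4 × 10^6 per aliquot) in serum-free medium in stirred respirometer chamber at 37°C; O2 consumption by oxygen electrode; compound added dose-wise, then CCCP uncoupler added to test whether respiration returns.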
smiles,measurement,setting,value
C[C@@H]1C[C@@H]([C@H](O)CC2CC(=O)NC(=O)C2)C(=O)[C@@H](C)C1 [CYCLOHEXIMIDE],zone of inhibition at 0.5 µg/disc,Saccharomyces cerevisiae [1],30 mm
CC(=O)O[C@H]1C(=O)[C@@]2(C)[C@H]([C@H](OC(=O)c3ccccc3)[C@]3(O)C[C@H](OC(=O)[C@H](O)[C@@H](NC(=O)c4ccccc4)c4ccccc4)C(C)=C1C3(C)C)[C@]1(OC(C)=O)CO[C@@H]1C[C@@H]2O,inhibition,A549 [2],inactive
COC(=O)NC/C=C\c1nc(CC/C=C\C(=O)O[C@@H]2C[C@H]3C[C@H](OC)C[C@H]4O[C@@H](CC[C@@H]4C)C[C@H](/C=C/CC(C)C)OC(=O)C[C@@H](C2)O3)co1,GI50,MCF7,280 nM
same,GI50,PC-3 [3],280 nM
same,GI50,K562,280 nM
same,GI50,A549 [4],670 nM
same,GI50,NCI-H226,280 nM
same,GI50,Malme-3M,670 nM
same,Activity,HCT-116 [5],71%
same,GI50,M14,280 nM
same,GI50,HCT-116 [6],670 nM
same,GI50,786-0,280 nM
same,Activity,HCT-116 [7],8%
same,GI50,NCI/ADR-RES,670 nM
same,GI50,SK-OV-3,670 nM
same,GI50,SK-MEL-5,670 nM
same,GI50,OVCAR-8,280 nM
same,GI50,DU-145,670 nM
same,Activity,HCT-116 [8],17%
same,GI50,SF-268,280 nM
same,GI50,CAKI-1,670 nM
CCCCC[C@H]1C[C@@H]2CCC[C@@H](C[C@@H](OC)C[C@@H]3C[C@@H](OC(=O)/C=C\CCc4coc(/C=C\CNC(=O)OC)n4)C[C@H](CC(=O)O1)O3)O2,Activity,Saccharomyces cerevisiae [9],Active
same,inhibition,Saccharomyces cerevisiae [10],Active
same,zone of inhibition at 1 µg/disc,Saccharomyces cerevisiae [11],25 mm
same,Activity,Saccharomyces cerevisiae [12],Active
same,IC50,[13],1.8 nM
same,Activity,Saccharomyces cerevisiae [14],Active
same,Activity,Saccharomyces cerevisiae [15],Active
same,IC50,[16],6 nM
same,Activity,Saccharomyces cerevisiae [17],inactive
same,inhibition at 100 µM,HCT-116 [18],27%
same,Activity,HCT-116 [19],61%
same,zone of inhibition at 1 µg/disc,Saccharomyces cerevisiae [20],36 mm
same,Activity,Saccharomyces cerevisiae [21],Active
same,IC50,[22],2.6 nM
same,inhibition,A549 [23],inactive
same,Activity,Saccharomyces cerevisiae [24],inactive
same,Activity,[25],inactive
same,Activity,HCT-116 [26],6%
same,Activity,HCT-116 [27],40%
same,GI50,HCT-116 [28],0.3 nM
same,GI50,PC-3 [29],0.8 nM
same,Activity,HCT-116 [30],Active
same,Activity,Saccharomyces cerevisiae [31],Active
same,GI50,A549 [32],0.8 nM
same,inhibition,Saccharomyces cerevisiae [33],Active
same,zone of inhibition at 0.5 µg/disc,Saccharomyces cerevisiae [34],21 mm
same,inhibition,143B [35],Dose-dependent effect
same,inhibition,143B [36],Active
CCC[C@@H]1C[C@H](OC)C[C@H](C)C[C@@H]2C[C@@H](OC(=O)/C=C\CCc3coc(/C=C\CNC(=O)OC)n3)C[C@H](CC(=O)O1)O2 [NEOPELTOLIDE],zone of inhibition at 1 µg/disc,Saccharomyces cerevisiae [11],33 mm
same,IC50,[13],0.6 nM
same,IC50,[16],2 nM
same,Activity,Saccharomyces cerevisiae [17],inactive
same,zone of inhibition at 1 µg/disc,Saccharomyces cerevisiae [20],46 mm
same,IC50,[22],1.3 nM
same,inhibition,A549 [23],inactive
same,Activity,Saccharomyces cerevisiae [24],inactive
same,Activity,[25],inactive
same,GI50,HCT-116 [28],0.5 nM
same,GI50,PC-3 [29],0.3 nM
same,GI50,A549 [32],0.5 nM
